Assay results gathered from unrelated publications.
Each line is one published result; the experiments were not run side by side.
AKR1B1: Aldo-keto reductase family 1 member B1 (AKR1B1, Homo sapiens, UniProt P15121)
LATS2: Serine/threonine-protein kinase LATS2 (LATS2, Homo sapiens, UniProt Q9NRM7)

CC(C)C[C@H](NP(=O)(O)O[C@@H]1O[C@@H](C)[C@H](O)[C@@H](O)[C@H]1O)C(=O)N[C@@H](Cc1c[nH]c2ccccc12)C(=O)O
IC50 (Neprilysin (MME, Homo sapiens, UniProt P08473); enzyme activity, inhibitor): 0.575 µM

COc1cc(/C=N/NC(=S)NN=Cc2cccs2)ccc1Oc1ccnc2cc(Cl)ccc12
IC50 (AKR1B1; enzyme activity, inhibitor, absorbance): 19.7 µM

COc1c(Cl)cccc1Nc1c(-c2ccncc2OC[C@@H]2COCCO2)[nH]c2c1C(=O)NCC2
IC50 (Tyrosine-protein kinase Lck (LCK, Homo sapiens, UniProt P06239); enzyme activity, inhibitor, TR-FRET): 1.12 µM

O=C(O[C@@H]1[C@@H](O)[C@H](Oc2cc(O)c3c(c2)O[C@H](c2ccccc2)CC3=O)O[C@@H]2COC(=O)c3cc(O)c(O)c(O)c3-c3c(cc(O)c(O)c3O)C(=O)O[C@@H]12)c1cc(O)c(O)c(O)c1
IC50 (Thioredoxin domain-containing protein 5 (TXNDC5, Homo sapiens, UniProt Q8NBS9); enzyme activity, inhibitor, fluorescence): 3.9 µM

COc1cc(/C=N/NC(=S)N/N=C/c2ccc(Cl)cc2)ccc1Oc1ccnc2cc(Cl)ccc12
IC50 (AKR1B1; enzyme activity, inhibitor, absorbance): 14.9 µM

Cc1cc(-c2ccnc3[nH]cc(F)c23)cc(F)c1[C@@]1(O)[C@H](C)CN(C2CCS(=O)(=O)CC2)C[C@@H]1C
IC50 (LATS2; target engagement in cells, BRET): 0.036 µM

Cc1cn([C@H]2C[C@H](OP(=O)(O)OC[C@H]3O[C@@H](n4cc(C)c(=O)[nH]c4=O)C[C@@H]3O)[C@@H](COP(=O)(O)OP(=O)(O)O)O2)c(=O)[nH]c1=O
IC50 (dgt (Salmonella enterica, UniProt A0A5H6DAK1); enzyme activity, inhibitor): 19.7 µM

Clc1ccc(Nc2ccncc2)cc1Cl
IC50 (Endonuclease 8-like 1 (NEIL1, Homo sapiens, UniProt Q96FI4); enzyme activity, inhibitor): > 99 µM

COc1cc(/C=N/NC(=S)NN=Cc2scnc2C)ccc1Oc1ccnc2cc(Cl)ccc12
IC50 (AKR1B1; enzyme activity, inhibitor, absorbance): 17.8 µM

CC1CNCCC1(O)c1ccc(-c2ccnc3[nH]cc(F)c23)cc1 (stereo not drawn)
IC50 (LATS2; enzyme activity, inhibitor, radiometric): 0.0056 µM

COc1cc(/C=N/NC(=S)NN=Cc2ccncc2)ccc1Oc1ccnc2cc(Cl)ccc12
IC50 (AKR1B1; enzyme activity, inhibitor, absorbance): 9.92 µM

OC1(c2ccc(-c3ccnc4[nH]cc(F)c34)cc2)CCNC1 (stereo not drawn)
IC50 (LATS2; enzyme activity, inhibitor, radiometric): 0.0084 µM

Cc1cc2c(cc1C)N[C@H](c1ccccc1)[C@@H](O)C(=O)N2
IC50 (Tyrosine-protein kinase JAK2 (JAK2, Homo sapiens, UniProt O60674); enzyme activity, inhibitor, ELISA): 0.343 µM

Cc1cc(-c2ccnc3[nH]cc(F)c23)cc(F)c1[C@@]1(O)[C@H](C)CN(C(=O)CN)C[C@@H]1C
IC50 (LATS2; enzyme activity, inhibitor, radiometric): 0.0026 µM

O=C(NC1CCC2(CCCC2)CC1)c1ccc(-c2ccccc2)cc1
IC50 (Transient receptor potential cation channel subfamily M member 8 (TRPM8, Homo sapiens, UniProt Q7Z2W7); ion current, patch clamp): 0.106 µM
